Reference: ChEMBL document CHEMBL1149318, “(Z)- and (E)-[2-Fluoro-2-(hydroxymethyl)cyclopropylidene]methylpurines and -pyrimidines, a new class of methylenecyclopropane analogues of nucleosides: synthesis and antiviral activity” (J Med Chem, 2004)

How the values were obtained:
[1] = test system: Human betaherpesvirus 5; assay: Inhibition of HCMV AD169 replication in HFF cells by CPE inhibition assay; format: functional, organism-based; details: Human betaherpesvirus 5, AD169, HFF
Procedure, shortened: (§1)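 Cytopathic effect inhibition assay in HFF culture (HCMV AD169; HSV-1 and HSV-2). Cytotoxicity by neutral red uptake.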

[2] = Cytotoxicity against Daudi cells; format: cell-based; details: human
[3] = Cytotoxicity against HFF cells by neutral red uptake assay; format: cell-based; details: human
Procedure, shortened: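 Human foreskin fibroblast (HFF) cultures, as used for the HCMV assays, exposed to analogues. Cytotoxicity read by neutral red uptake.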

[4] = test system: Human gammaherpesvirus 4; assay: Inhibition of EBV replication in Daudi cells by VCA ELISA; format: functional, organism-based; details: human gammaherpesvirus 4, Daudi
Procedure, shortened: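 Viral capsid antigen (VCA) ELISA in Daudi cells; EC50 from capsid antigen signal. Cytotoxicity measured in CEM cells.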

[5] = test system: Human alphaherpesvirus 1; assay: Inhibition of HSV1 replication in BSC1 cells by ELISA; format: functional, organism-based; details: Human alphaherpesvirus 1, BSC-1
Procedure, shortened: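 HSV-1 in BSC-1 cells, read by ELISA; cytotoxicity determined in KB cells.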

[6] = test system: Hepatitis B virus; assay: Inhibition of HBV replication in 2.2.15 cells by DNA hybridization assay; format: functional, organism-based; details: HepG2 2.2.15
Procedure, shortened: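 HBV in 2.2.15 cells; viral DNA quantified by DNA hybridization to give EC50.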

[7] = Cytotoxicity against HFF cells by visual cytotoxicity; format: cell-based; details: human
Procedure, shortened: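 HFF cultures exposed to analogues. Cytotoxicity scored visually.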

[8] = test system: CCRF-CEM; assay: Cytotoxicity against CEM cells; format: functional; details: Homo sapiens
[9] = test system: Human alphaherpesvirus 1; assay: Inhibition of HSV1 in Vero cells by plaque reduction assay; details: Human alphaherpesvirus 1, Vero
[10] = test system: Human alphaherpesvirus 3; assay: Inhibition of VZV replication in HFF cells by CPE assay; format: functional, organism-based; details: Human alphaherpesvirus 3, HFF
[11] = test system: Human alphaherpesvirus 2; assay: Inhibition of HSV2 in HFF cells by CPE assay; format: functional, organism-based; details: Human alphaherpesvirus 2, HFF; procedure, shortened: as §1
[12] = test system: Human betaherpesvirus 5; assay: Inhibition of HCMV Towne replication in HFF cells by plaque reduction assay; format: functional, organism-based; details: Human betaherpesvirus 5, Towne
Procedure, shortened: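 Plaque reduction assay in HFF culture with HCMV Towne strain; cytotoxicity by neutral red uptake.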

[13] = Cytotoxicity against MT2 cells; format: cell-based; details: human
Procedure, shortened: (§2)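 Uninfected MT-2 (2 × 10^3 cells) or MT-4 (3 × 10^4 cells) cultured with analogues. Viability read by MTT assay after day 7 (MT-2) or day 5 (MT-4). Run in duplicate.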

[14] = test system: Human gammaherpesvirus 4; assay: Inhibition of EBV replication in H1 cells by DNA hybridization assay; format: functional, organism-based; details: human gammaherpesvirus 4, H1
Procedure, shortened: (§3)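 EBV DNA hybridization assay in Daudi or H-1 cells; EC50 derived from viral DNA signal. Cytotoxicity for these EBV assays measured in CEM cells.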

[15] = Cytotoxicity against HFF cells; format: cell-based; details: human
[16] = test system: Human alphaherpesvirus 1; assay: Inhibition of HSV1 in HFF cells by CPE assay; format: functional, organism-based; details: Human alphaherpesvirus 1, HFF; procedure, shortened: as §1
[17] = Cytotoxicity against Vero cells; format: cell-based; details: chlorocebus sabaeus
[18] = Inhibition of HSV2 in Vero cells by plaque reduction assay; format: cell-based; details: Chlorocebus sabaeus
Procedure, shortened: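 Plaque reduction assay in Vero cells with HSV-1 or HSV-2.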

[19] = test system: Human immunodeficiency virus 1; assay: Inhibition of HIV1 LAI replication in MT2 by CPE assay; format: functional, organism-based; details: Human immunodeficiency virus 1, LAI
Procedure, shortened: (§4)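 HIV-1 LAI, 100 TCID50, used to infect MT-2 (2 × 10^3) or MT-4 (3 × 10^4) cells, which are then cultured with test analogue. EC50 read by MTT assay on day 7 (MT-2) or day 5 (MT-4). Assays run in duplicate.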

[20] = test system: Human gammaherpesvirus 4; assay: Inhibition of EBV replication in Daudi cells by DNA hybridization assay; format: functional, organism-based; details: human gammaherpesvirus 4, Daudi; procedure, shortened: as §3
[21] = Cytotoxicity against MT4 cells; format: cell-based; details: human; procedure, shortened: as §2
[22] = Cytotoxicity against MFF cells; format: cell-based; details: mouse
[23] = test system: Murid betaherpesvirus 1; assay: Inhibition of MCMV replication in MFF cells by plaque reduction assay; format: functional, organism-based; details: Murid betaherpesvirus 1, MFF
Procedure, shortened: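 MCMV in MEF cells by plaque reduction.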

[24] = test system: Human immunodeficiency virus 1; assay: Inhibition of HIV1 LAI replication in MT4 by CPE assay; format: functional, organism-based; details: Human immunodeficiency virus 1, LAI; procedure, shortened: as §4

| Structure (SMILES) | EC50 [1] [µM] | CC50 [2] [µM] | CC50 [3] [µM] | EC50 [4] [nM] | EC50 [5] [µM] | EC50 [6] [µM] | CC50 [7] [µM] | CC50 [8] [µM] | EC50 [9] [µM] | EC50 [10] [µM] | EC50 [11] [µM] | EC50 [12] [µM] | CC50 [13] [µM] | EC50 [14] [µM] | CC50 [15] [µM] | EC50 [16] [µM] | CC50 [17] [µM] | EC50 [18] [µM] | EC50 [19] [µM] | EC50 [20] [µM] | further results |
| --- | --- | --- | --- | --- | --- | --- | --- | --- | --- | --- | --- | --- | --- | --- | --- | --- | --- | --- | --- | --- | --- |
| Nc1nc2c(ncn2/C=C2\CC2(F)CO)c(=O)[nH]1 (stereo unspecified) | > 79.6 | > 199 | > 398 | < 320 | 90 | > 20 | > 100 | > 100 | > 50 | > 79.6 | > 80 | > 100 | > 100 | > 20 | > 400 | > 80 | > 100 | > 50 | > 100 | – | – |
| Nc1ccn(/C=C2/CC2(F)CO)c(=O)n1 (stereo unspecified) | > 474 | > 237 | > 474 | < 380 | > 100 | > 20 | > 100 | > 100 | > 50 | 0.62 | > 80 | > 100 | > 100 | > 20 | > 400 | > 80 | > 100 | > 50 | > 100 | 28.4 | – |
| Nc1ccn(/C=C2\CC2(F)CO)c(=O)n1 (stereo unspecified) | > 474 | > 237 | > 474 | 760 | > 100 | > 20 | > 100 | > 100 | > 50 | 14.7 | > 80 | > 100 | > 100 | > 20 | > 400 | > 80 | > 100 | > 50 | > 100 | 94.8 | – |
| Nc1ncnc2c1ncn2/C=C1/CC1(F)CO (stereo unspecified) | 6 | > 213 | > 425 | 1450 | > 100 | > 20 | > 100 | > 100 | > 50 | 14 | > 80 | 3.6 | > 100 | 13.8 | > 400 | > 80 | > 100 | > 50 | 12 | – | CC50 [21]: > 100 µM; CC50 [22]: > 425 µM; EC50 [23]: 69.3 µM; EC50 [24]: 22 µM |
| Nc1ncnc2c1ncn2/C=C1\CC1(F)CO (stereo unspecified) | > 16.7 | > 209 | > 417 | – | 30 | 15 | > 100 | > 100 | > 50 | > 83.4 | > 80 | 20 | > 100 | – | > 400 | > 80 | > 100 | > 50 | 2.3 | – | CC50 [21]: > 100 µM; EC50 [24]: 7.6 µM |
| Cc1cn(/C=C2/CC2(F)CO)c(=O)[nH]c1=O (stereo unspecified) | > 442 | > 221 | > 442 | 51700 | 2.5 | > 20 | > 100 | > 100 | > 50 | 0.62 | > 80 | > 100 | > 100 | 2.5 | > 400 | > 80 | > 100 | > 50 | > 100 | 4.4 | – |
